Assay outcomes as filed in PubChem BioAssay.
ZTA counter – ZTA (EBV) inhibition in EBNA-1 counter-screen. P03206. ZTA-DNA binding, fluorescence polarization. inhibition, % at 11 µM. hit rate 0.15% among 320,000; in the data active means inhibition above about 33%
Target sequence (P03206 whole entry, looked up): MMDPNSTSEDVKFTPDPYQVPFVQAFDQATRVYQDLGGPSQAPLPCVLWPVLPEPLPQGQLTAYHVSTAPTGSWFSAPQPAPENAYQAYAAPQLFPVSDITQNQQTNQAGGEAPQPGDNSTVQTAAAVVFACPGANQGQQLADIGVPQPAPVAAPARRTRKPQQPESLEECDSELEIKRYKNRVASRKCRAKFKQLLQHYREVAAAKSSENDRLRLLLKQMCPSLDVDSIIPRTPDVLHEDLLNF
HCV core dimer – inhibitors of HCV core protein dimerization, primary screen, biochemical, TR-FRET, high-throughput | hit rate 0.33% among 300,000 | TR-FRET GST/Flag-core106 dimerization, 1536-well | inhibition, % at 5 µM;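 active means inhibition above the mean of all tested compounds plus 3 SD, set per screening campaign, cut at about 45% in these data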
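Material: GST/Flag-tagged HCV core106 proteins. Incubation: 4 h, 22.5 °C incubation. Read-out basis: inhibition (%) from 671 over 617 nm ratio. Measured by: TR-FRET, excitation 340 nm, emission 617 and 671 nm.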
MEX-5 binding – MEX-5 zinc finger RNA-binding disruptors – biochemical, C. elegans, fluorescence polarization, MLPCN library, primary screen | AID 1832, 2009 | activity score (negative = inhibition of binding), % at 10 µM | MEX-5/FITC-TCR2 RNA binding; hits give low values | hit rate 0.38% among 300,000;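 active means inhibition past about -25% in most replicates, and total fluorescence under double the plate's negative control median, limit read from the data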;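 further: 0% = DMSO and -100% = 5 µM competing unlabeled TCR2 RNA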
EBV gp42 block – Epstein-Barr virus gp42 inhibitors, primary screen, biochemical, uHTS, fluorescence polarization; Fluorescence polarization binding assay, mP read-out; hit rate 0.42% among 220,000; inhibition, % (tested at 21.74 µM); in the data active means inhibition above about 50%
HCV NS3 hel inh – inhibitors of HCV NS3 helicase, primary screen, biochemical, Cy5 molecular beacon fluorescence. inhibition, % at 10.9 µM. hit rate 0.56% among 290,000. AID 1800, 2009. NS3 helicase DNA unwinding;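 active means inhibition above the mean of all tested compounds plus 3 SD, set per campaign, cut at about 35% in these data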;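 further: 0% = DMSO wells and 100% = thioflavine S control wells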
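Control set: DMSO versus 110 µM thioflavine S; Material: NS3 helicase fragment of HCV; Measured by: Cy5 fluorescence at 0 and 60 min, beacon hairpin quenching; Read-out basis: percent inhibition from t60/t0 fluorescence ratio; Times: reaction time 60 min, 25 °C; Repeats: single replicate; Compound dosing: single dose, 10.9 µM nominal final, DMSO 0.8% final.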
EBNA-1 inhibitor – EBNA-1 DNA-binding inhibitors, primary screen, biochemical, fluorescence polarization; inhibition, % at 14.8 µM; hit rate 0.34% among 300,000; AID 1950, 2009; in the data active means inhibition above about 28%
Numbers without * were called inactive; · = no result given. Most compounds without a hit are left out; they make up all but 1.7% or so of the library.

SMILES | ZTA counter | HCV core dimer | MEX-5 binding | EBV gp42 block | HCV NS3 hel inh | EBNA-1 inhibitor
c1ccc(CSc2nc3ncccn3n2)cc1 | 2 | · | · | · | · | ·
CCN(CC)C(=O)/C(=C\c1ccc(Br)cc1)NC(=O)c1ccccc1OC | 9 | 2 | 1 | 61* | -4 | 10
O=C(N=Nc1ccc(NOC(=O)c2ccccc2Br)cc1)c1ccccc1O | 9 | -12 | -1 | 51* | 10 | 9
NC(=S)N/N=C/c1coc2ccc(F)cc2c1=O | -5 | 6 | 1 | -11 | 6 | -3
COc1ccc([C@H]2CC(=O)C=C(c3cc(OC)ccc3OC)C2)cc1 | -1 | · | · | · | · | ·
COc1ccc(C(=O)N2C(=S)NC(=O)/C2=C\c2ccc(C)cc2)cc1 | 14 | 2 | -28* | -76 | 10 | 10
O=[N+]([O-])c1ccc(Sc2cccc3cccnc23)c2cccnc12 | -9 | 5 | -14 | 62* | -20 | -1
Cc1[nH][nH]c(=O)c1N=Nc1ccc(S(N)(=O)=O)cc1 | 1 | -6 | -59* | · | · | -7
CC(C)n1cc(C(=O)NC2CC(C)(C)Cc3c2cnn3-c2ccccc2)cn1 (stereo unspecified) | -17 | -6 | 1 | · | 1 | 1
COc1ccc(CCn2c(=N)c(C(=O)NC3CCCCC3)cc3c(=O)n4ccccc4nc32)cc1 | -1 | -3 | -45* | · | -38 | -20
CC(CCc1ccco1)NC(=O)CCc1nnc2ccc(NCc3ccc(Cl)cc3)nn12 (stereo unspecified) | 4 | 5 | 2 | · | -3 | -8
Cc1ccc(C2C(C#N)=C(N)SC(N)=C2C#N)o1 | 9 | 46* | -4 | 0 | 11 | 0
O=C(CN1C(=O)C2CC=C(Cl)CC2C1=O)NCc1ccccc1 (stereo unspecified) | 14 | -2 | -27* | 20 | 4 | -2
CCN(CC)c1ccc(-c2nn3c(-c4n[nH]c5c4CCC5)nnc3s2)cc1 | 3 | 39 | 0 | -29 | -12 | -7
O=C1COc2ccc(S(=O)(=O)N3CCN(c4ccccc4F)CC3)cc2N1 | -5 | 0 | 2 | · | -3 | -4
O=c1c(Cc2c(F)cccc2Cl)c(O)ccn1CCc1ccccn1 | -16 | -2 | -3 | -1 | 3 | -13
COC(=O)CCCC(=O)NCC1(N(C)Cc2ccccc2)Cc2ccccc2C1 | 0 | 4 | 0 | · | -4 | -6
CN(C)c1ccc(C(=O)OCC(=O)Nc2ccc(S(N)(=O)=O)cc2)cc1 | 44* | 10 | 1 | -29 | 12 | 34*
O=C1OC(c2ccc(F)cc2)=C/C1=C\c1ccc(O)cc1 | -3 | 1 | -2 | · | 11 | 14
O=c1oc2ccc3ccccc3c2cc1-c1nnc(-c2ccccc2)o1 | 17 | 10 | -3 | -14 | -6 | 2
N=c1oc2cc(O)ccc2cc1C(=O)Nc1nc2ccccc2s1 | -12 | -3 | -11 | 54* | 4 | -7
CC(=O)C1=C(O)C(=O)N(c2ccc(C(=O)O)cc2)C1c1ccc([N+](=O)[O-])cc1 (stereo unspecified) | -10 | -2 | 1 | · | -1 | -5
CCOC(=O)C1C(=O)NC(N2CCCCC2)=NC1c1ccccc1 (stereo unspecified) | 2 | 0 | 1 | -7 | 5 | 3
N=c1c(C(=O)NCC2CCCO2)cc2c(=O)n3ccccc3nc2n1Cc1ccccc1Cl (stereo unspecified) | -12 | 5 | -46* | · | -1 | -20
O=C1CCC(=O)N1c1nc2n(n1)C(c1ccccc1)C=C(c1ccc(Br)cc1)N2 (stereo unspecified) | -4 | 12 | -12 | 51* | -6 | -11
